# Columns and labels:
# AChE = AChE (Homo sapiens, UniProt P22303); assay: biochemical
# ICR mice = assay: Acute oral toxicity test in mice; assay type: in vivo; conditions: for deaths: 10 animals; for deaths / death rate: 14 day
# How it was run: (§1)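 ICR mice (18–22 g, half male, half female), seven groups of 10. Single oral gavage of 1310, 1638, 2048, 2560, 3200 or 4000 mg/kg, suspended in 0.5% carboxymethyl cellulose; the control group received vehicle. General behaviour, toxicity signs and mortality were followed for 14 days. LD50 was estimated by log-probit regression of mortality.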
# [1] = Acute oral toxicity test in mice; assay type: in vivo; conditions: both, ICR, mouse, in vivo, po
# How it was run: as §1
# Aβ1-42 = assay: Immunohistochemistry for Aβ1-42 in hippocampus of AD model rats; assay type: in vivo; conditions: AD rats, 10, 20 mg/kg, compared with the model group (p < 0.05)
# How it was run: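 Hippocampal sections from five rats: endogenous peroxidase blocked, 5% normal goat serum in 0.3% Triton/PBS, rabbit anti-Aβ1-42 (1:300) overnight at 4 °C, biotinylated goat anti-rabbit (1:500) 1 h at room temperature, then DAB for 10 min.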
# AD model rats [2] = assay: Morris water maze in Aβ25-35-induced AD model rats; assay type: in vivo; conditions: compared to the model rats (p < 0.05)
# How it was run: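 Pool 180 cm wide, water at 25 ± 1 °C, hidden platform 2 cm submerged. Training: four 2-min trials daily (30 min apart) for 5 days. Escape latency and swim path were video-tracked. Probe trial: platform removed, 2-min swim, crossings counted. Mean ± SEM, t-test.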
# AD model rats [3] = assay: Bielschowsky silver staining of hippocampus of AD model rats; assay type: in vivo; conditions: AD rats, 10, 20 mg/kg, versus AD model group
# How it was run: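 SD rats (8 weeks, 280 ± 10 g) got bilateral hippocampal Aβ25-35 (10 μg in 2 μL, pre-aggregated 4 days at 37 °C); sham rats got saline. Formalin-fixed paraffin coronal sections (40 μm) were stained by modified Bielschowsky silver (20% AgNO3, ammoniacal silver), and positive neurons were counted at 10 × 40.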
# AD model rats [4] = assay: Open-field test in Aβ25-35-induced AD model rats; assay type: in vivo; conditions: for total distance moved in open field: AD rats, Aβ model group 17.34 ± 3.88
# How it was run: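 After 1 h acclimation, each rat explored a dimly lit 100 × 100 × 50 cm box for 2 min, with 70% ethanol cleaning between trials. Video gave total distance and central-zone time. Mean ± SEM, t-test.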
# PC12 cells = assay: Cytotoxicity in PC12 cells; assay type: cell-based; conditions: 10 μM, 24 h
# How it was run: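 PC12 cells were grown in DMEM with 10% FBS and penicillin/streptomycin (37 °C, 5% CO2), seeded at 10⁵/well and left 24 h. Test compound (DMSO stock diluted in medium) was given at 10 μM for 24 h, with edaravone as positive control. MTT was added for 2 h, formazan was dissolved in DMSO, and absorbance was read at 490 nm.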
# AD model rats [5] = assay: Nissl staining of hippocampal CA1 region of AD model rats; assay type: in vivo; conditions: 10 and 20 mg/kg groups
# How it was run: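 Brains were paraformaldehyde-postfixed and cryoprotected in 30% sucrose. Frozen 25 μm hippocampal sections were stained with 2% cresyl violet for 5 min. Necrotic CA1 cells were counted by light microscopy (n = 5 rats/group, three sections per rat).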
# AD model rats [6] = assay: HE staining of hippocampus CA3 region of AD model rats; assay type: in vivo; conditions: AD rats, 5, 10, and 20 mg/kg
# [7] = mice, single oral dose 1310 mg/kg
# [8] = mice, single oral dose 1638 mg/kg
# [9] = mice, single oral dose 2048 mg/kg
# [10] = mice, single oral dose 2560 mg/kg
# [11] = mice, single oral dose 3200 mg/kg
# [12] = mice, single oral dose 4000 mg/kg
# AChE, sequence (P22303 32-614): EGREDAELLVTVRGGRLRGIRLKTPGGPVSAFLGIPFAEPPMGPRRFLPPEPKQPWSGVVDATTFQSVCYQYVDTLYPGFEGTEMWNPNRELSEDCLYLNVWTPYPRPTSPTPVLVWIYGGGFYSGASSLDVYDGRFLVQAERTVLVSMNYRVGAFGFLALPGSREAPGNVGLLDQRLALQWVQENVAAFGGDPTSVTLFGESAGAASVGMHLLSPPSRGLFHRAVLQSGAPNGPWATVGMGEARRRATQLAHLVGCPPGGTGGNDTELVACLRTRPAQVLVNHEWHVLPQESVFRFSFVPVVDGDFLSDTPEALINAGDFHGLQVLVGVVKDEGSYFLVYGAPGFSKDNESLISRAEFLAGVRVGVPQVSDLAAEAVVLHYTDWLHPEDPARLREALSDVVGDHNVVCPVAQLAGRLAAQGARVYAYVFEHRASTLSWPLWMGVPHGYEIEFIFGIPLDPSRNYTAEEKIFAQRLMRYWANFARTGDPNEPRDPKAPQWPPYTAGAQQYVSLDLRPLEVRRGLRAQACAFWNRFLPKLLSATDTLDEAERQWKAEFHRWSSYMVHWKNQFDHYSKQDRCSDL
compound,measurement,setting,value
"COc1c(OC(=O)N(C)c2ccccc2)cc2oc3cc4c(c(O)c3c(=O)c2c1CC=C(C)C)C=CC(C)(C)O4 [AMG-1, 5-Hydroxy-8-methoxy-2,2-dimethyl-7-(3-methylbut-2-en-1-yl)-6-oxo-2,6-dihydropyrano[3,2-b]xanthen-9-yl methyl(phenyl)carbamate]",IC50,AChE,52.6 ± 11.3 µM
same,toxicity at the dose for administration,ICR mice; level of 20 mg/kg or less,no obvious toxicity
same,signs of toxicity,"ICR mice; mice, acute oral toxicity experiment period",messy furs and loose gray stool around the anus
same,time found dead after administration,"ICR mice; mice, highest dosed group 4000 mg/kg oral",16 to 48 h
same,deaths,ICR mice; [7],0
same,death rate,ICR mice; [7],0%
same,deaths,ICR mice; [8],1
same,death rate,ICR mice; [8],10%
same,deaths,ICR mice; [9],4
same,death rate,ICR mice; [9],40%
same,deaths,ICR mice; [10],6
same,death rate,ICR mice; [10],60%
same,deaths,ICR mice; [11],7
same,death rate,ICR mice; [11],70%
same,deaths,ICR mice; [12],9
same,death rate,ICR mice; [12],90%
same,LD50 at 14 day,[1],2470 mg/kg
same,expression of Aβ1-42 in hippocampus (immunohistochemistry),Aβ1-42,significantly reduced expression
same,time in the target quadrant,AD model rats [2]; probe trial,significantly more time
same,time to reach the place of the removed platform,AD model rats [2]; probe trial,significantly less time
same,escape latency in Morris water maze,AD model rats [2]; retention phase,significant improvements
same,total distance traveled in Morris water maze,AD model rats [2]; retention phase,significant improvements
same,number of senile plaques in hippocampus (silver staining),AD model rats [3],less
same,time spent in the central zone in open field,"AD model rats [4]; AD rats, 5, 10, 20 mg/kg oral 30 days, compared to the Aβ model group",dose-dependent increase
same,total distance moved in open field,AD model rats [4]; AMG-1 20 mg/kg oral once daily 30 days,28.55 ± 6.87 m
same,"inhibition ratio (cytotoxic effect, cell proliferation)",PC12 cells,7.2%
same,neuronal damage in hippocampal CA1 (Nissl staining),AD model rats [5],significantly attenuated
same,"pyramidal cell morphology and density, hippocampus CA3 (HE staining)",AD model rats [6],better cell morphology and density than those in the model group
"CCN(C(=O)Oc1cc2oc3cc4c(c(O)c3c(=O)c2c(CC=C(C)C)c1OC)C=CC(C)(C)O4)c1ccccc1 [AMG-2, 5-Hydroxy-8-methoxy-2,2-dimethyl-7-(3-methylbut-2-en-1-yl)-6-oxo-2,6-dihydropyrano[3,2-b]xanthen-9-yl ethyl(phenyl)carbamate]",IC50,AChE,35.1 ± 9.38 µM
same,"inhibition ratio (cytotoxic effect, cell proliferation)",PC12 cells,6.7%
"COc1c(OC(=O)N(C)c2ccccc2C)cc2oc3cc4c(c(O)c3c(=O)c2c1CC=C(C)C)C=CC(C)(C)O4 [AMG-3, 5-Hydroxy-8-methoxy-2,2-dimethyl-7-(3-methylbut-2-en-1-yl)-6-oxo-2,6-dihydropyrano[3,2-b]xanthen-9-yl methyl(o-tolyl)carbamate]",IC50,AChE,32.9 ± 7.78 µM
same,"inhibition ratio (cytotoxic effect, cell proliferation)",PC12 cells,5.9%
"COc1cc2c(cc1OC)C(=O)C(CC1CCN(Cc3ccccc3)CC1)C2 (stereo not drawn) [donepezil, reference compound]",total distance moved in open field,AD model rats [4]; donepezil 1 mg/kg oral once daily 30 days,31.37 ± 7.14 m
"CC1=NN(c2ccccc2)C(=O)C1 [edaravone, reference compound]","inhibition ratio (cytotoxic effect, cell proliferation)",PC12 cells,0%
"COc1c(O)cc2oc3cc(O)c(CC=C(C)C)c(O)c3c(=O)c2c1CC=C(C)C [α-M, 1,3,6-trihydroxy-7-methoxy-2,8-bis(3-methylbut-2-en-1-yl)-9H-xanthen-9-one, reference compound]",IC50,AChE,34.3 ± 6.06 µM
same,"inhibition ratio (cytotoxic effect, cell proliferation)",PC12 cells,73.1%

# From paper PMC7203693 (ACS Omega, 2020)
